Broadly, the EC50 is the concentration that produces a half-maximal response.

Structures are written as SMILES. Activity calls are given as the source filed them.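 Rule for the calls: active = DNA binding activation reaching at least 20% of the dioxin reference response; inactive = the rest.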

This note sets out measurements from PubChem BioAssay AID602172 (The Scripps Research Institute Molecular Screening Center, 2012).

The first assay addresses Aryl hydrocarbon receptor (Cavia porcellus). Description: enhancers of AHR:DRE complex formation, late-stage follow-up, mechanism study for AHR activator project, cell lysate, guinea pig liver cytosol, radiometric EMSA (AID 602172). To be noted: radiometric gel. An outline of the steps: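 Material: guinea pig hepatic cytosol / Amount: cytosol at 8 mg protein per mL / Medium: HEDG buffer at pH 7.5 / Reagent: radiolabeled DRE DNA probe with poly[dI·dC] / Timing: compound exposure of cytosol 2.5 h, room temperature / Technique: radiometric EMSA with phosphorimaging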
For orientation: A gel shift assay detects complexes by their altered migration in electrophoresis.
As for `Cc1nc(N)nc(Nc2ccc(Cl)cc2)c1Br`, the half-maximal effective concentration (EC50) is 1 µM.

For `Cc1ccc(-c2cc(-c3cccs3)[nH]n2)c(O)c1`, the EC50 is 0.5 µM.

The assay is the same for the next values; noted with them: radiometric gel, at 10 µM, stronger effect = higher value.
With `CN(C)c1nc(N)nc(-c2nc3ccccc3s2)n1`, the DNA binding activation (% of TCDD) is 58.6%. The same measure, in the same setting: to `Cn1c(C(=O)N2CCC(C(N)=O)CC2)cc2cc(Cl)ccc21` belongs 27.8%. Still for that read-out and setting: with `Cc1c(-c2ccn[nH]2)cc(NC(=O)c2ccc(Cl)cc2)c(=O)n1N` the figure was 4.4% (inactive); with `COc1cc2ccccc2cc1C(=O)Nc1ccc(C)cc1`, 67.8%; with `Cc1cc(Nc2ccc(Br)cc2)n2nc(C)nc2n1`, 8.6% (inactive). Still for that read-out and setting: with `Cc1ccccc1-c1nc(-c2cccnc2)no1` the figure was 40.4%; with `CCOc1ccccc1NC(=O)c1ccc2nccnc2c1`, 20% (inactive); with `CCOc1ccc(-c2cc(C)n3nc(C(N)=O)cc3n2)cc1`, 8.2% (inactive). With `O=C(Nc1ccon1)c1cnc2sccn2c1=O`, the DNA binding activation (% of TCDD) is 21%. On the same count and under the same terms, to `O=C(Nc1cccc(Cl)c1)c1cccnn1` belongs 21.6%.

On to `COc1ccccc1NC(=O)Nc1cccnc1`, for which the DNA binding activation (% of TCDD) is 10% (inactive). The same measure, in the same setting: with `COc1ccc(NC(=O)c2cccc3c(Br)cccc23)cc1` the figure was 18% (inactive); with `Cc1ccc(Nc2ncccc2C(N)=O)cc1`, 17.6% (inactive).

As to `Cc1csc(SCC(=O)Nc2ccc(Cl)cn2)n1`, the DNA binding activation (% of TCDD) is 7.8% (inactive). The same measure, in the same setting: to `Cc1nnc(N2C(=O)c3cccc4c([N+](=O)[O-])ccc(c34)C2=O)s1` belongs 3.7% (inactive).

Take `CCCC(=O)Nc1nn(C)c2nc3cc(C)ccc3cc12`: the DNA binding activation (% of TCDD) was 12.1% (inactive).

For `COc1ccccc1C(=O)Nc1ccc(N2CCCCC2)cc1`, the DNA binding activation (% of TCDD) is 42%. On the same count and under the same terms, with `COc1ccc(Cl)cc1C(=O)Nc1ccc(N(C)C(C)=O)cc1` the figure was 20.2%; with `COc1cc2c(cc1NC(=O)Nc1ccc(C)cc1)oc1ccccc12`, 17% (inactive); with `O=C(CN1CCOCC1)Nc1nc2ccc([N+](=O)[O-])cc2s1`, 3.2% (inactive). As to `CN1CCN(CCCNC(=O)c2cc3c(-c4ccc(Cl)cc4)nn(C)c3s2)CC1`, the DNA binding activation (% of TCDD) is 5.4% (inactive).

As for `COc1ccccc1NC(=O)c1ccc(C(=O)Nc2ccccc2OC)nc1`, the DNA binding activation (% of TCDD) is 6.4% (inactive). Still for that read-out and setting: with `COc1ccccc1NC(=O)c1ccc2c(c1)nnn2C` the figure was 15% (inactive).

`CCOC(=O)Cc1cc(-c2ccc(O)cc2)nc2ccc3ccccc3c12`: the DNA binding activation (% of TCDD) was 15.3% (inactive). On the same count and under the same terms, to `CCC(=O)Nc1cc(OC)c(NC(=O)c2ccccc2)cc1OC` belongs 7% (inactive). Still for that read-out and setting: to `O=C1c2ccccc2-c2nc3ccccc3nc21` belongs 59.4%; to `CC(=O)c1ccc(NC(=O)c2cc(Cl)nc3ccccc23)cc1`, 5.3% (inactive).

As to `Cn1c(N)c(C(=O)Nc2ccccc2F)sc1=S`, the DNA binding activation (% of TCDD) was 37%.

As to `COc1ccc(C(=O)Nc2cc(OC)c(NC(=O)c3ccco3)cc2OC)cc1`, the DNA binding activation (% of TCDD) was 10% (inactive).

Turning to `COC(=O)c1ccccc1NC(=O)Cn1ccnc1`, the DNA binding activation (% of TCDD) was 5.2% (inactive).

Turning to `CCOc1ccc(NC(=O)c2cc3ccccc3cc2OC)cc1`, the DNA binding activation (% of TCDD) is 46.8%.
